These results are taken from ChEMBL document CHEMBL1133778, “3,5-Disubstituted-4-hydroxyphenyls linked to 3-hydroxy-2-methyl-4(1H)-pyridinone: potent inhibitors of lipid peroxidation and cell toxicity” (J Med Chem, 2000).

The species named for test [1] is Rattus norvegicus. The test is described as follows: Compound was tested for 50% Inhibition of lipid peroxidation in rat brain homogenate. The format is functional.
For test [2], the species on record is Rattus norvegicus. The test is described as follows: Ability to protect cerebellar granule cells (CGC) from iodoacetate (IAA)-induced toxicity. The format is functional, cell-based.
Test [3] is filed under the species Rattus norvegicus. The test is described as follows: Relative efficacy gives an indication of the percent of viable cells (Rat cerebellar granule cells) at the maximal efficacious concentration of 0.6 uM. The format is functional.
For test [4], the species on record is Rattus norvegicus. The test is described as follows: Relative efficacy gives an indication of the percent of viable cells (Rat cerebellar granule cells) at the maximal efficacious concentration of 33.3 uM. The format is functional.
Test [5] is filed under the species Rattus norvegicus. The test is described as follows: Relative efficacy gives an indication of the percent of viable cells (Rat cerebellar granule cells) at the maximal efficacious concentration of 0.3 uM. In kind it is functional.
For test [6], the species on record is Rattus norvegicus. The test is described as follows: Relative efficacy gives an indication of the percent of viable cells (Rat cerebellar granule cells) at the maximal efficacious concentration of 0.4 uM. In kind it is functional.
The species entered for test [7] is Rattus norvegicus. The test is described as follows: Relative efficacy gives an indication of the percent of viable cells (Rat cerebellar granule cells) at the maximal efficacious concentration of 26.8 uM. In kind it is functional.
Test [8] is filed under the species Rattus norvegicus. The test is described as follows: Relative efficacy gives an indication of the percent of viable cells (Rat cerebellar granule cells) at the maximal efficacious concentration of 5.0 uM. The format is functional.
The species named for test [9] is Rattus norvegicus. The experiment in a line: Relative efficacy gives an indication of the percent of viable cells (Rat cerebellar granule cells) at the maximal efficacious concentration of 6 uM. In kind it is functional.
The species entered for test [10] is Rattus norvegicus. The experiment in a line: Relative efficacy gives an indication of the percent of viable cells (Rat cerebellar granule cells) at the maximal efficacious concentration of 46.7 uM. The format is functional. Summed up: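 Rat cerebellar granule cells exposed to 30 µM iodoacetate for 30 min in physiological salt solution, which was then replaced with maintenance medium containing test compound. Viability was read 24 h later. Relative efficacy is the percent of viable cells at the maximal efficacious concentration.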

The species entered for test [11] is Rattus norvegicus. The test is described as follows: Relative efficacy gives an indication of the percent of viable cells (Rat cerebellar granule cells) at the maximal efficacious concentration of 77.8 uM. In kind it is functional.

By IC50 is commonly meant the midpoint of a concentration-inhibition curve. The low end stands for greater potency in that assay, the high end for weaker potency in that assay. One may read the EC50 as the concentration at which the effect is half-maximal. Compound `Cc1c(O)c(=O)ccn1CCCCc1cc(C(C)(C)C)c(O)c(C(C)(C)C)c1` showed a concentration for half-maximal inhibition (IC50) in the test listed under Rattus norvegicus [1] of 2.9 µM. This compound showed an EC50 in the test listed under Rattus norvegicus [2] of 0.6 µM. The compound further registered a Relative efficacy in the test filed under Rattus norvegicus [3] of 0.7.
With `COc1cc(CCn2ccc(=O)c(O)c2C)cc(OC)c1O`, in the test filed under Rattus norvegicus [1], the IC50 was 3.3 µM. The compound further came in with an EC50 in the test listed under Rattus norvegicus [2] of 33.3 µM. Also, in the test filed under Rattus norvegicus [4], the Relative efficacy is on record as 0.9.
As to `Cc1c(O)c(=O)ccn1CCCc1cc(C(C)(C)C)c(O)c(C(C)(C)C)c1`, the IC50 in the test filed under Rattus norvegicus [1] came out at 1 µM. The EC50 in the test filed under Rattus norvegicus [2] was 0.3 µM. The compound also returned a Relative efficacy in the test listed under Rattus norvegicus [5] of 0.8.
On to `Cc1c(O)c(=O)ccn1CCSc1cc(C(C)(C)C)c(O)c(C(C)(C)C)c1`, for which the IC50 in the test listed under Rattus norvegicus [1] is 0.4 µM. This compound displayed an EC50 in the test filed under Rattus norvegicus [2] of 0.4 µM. In the test listed under Rattus norvegicus [6], the Relative efficacy is on record as 0.6.
In turn, `COc1cc(CCCn2ccc(=O)c(O)c2C)cc(OC)c1O` displayed an IC50 in the test listed under Rattus norvegicus [1] of 2 µM. Moreover, the EC50 in the test filed under Rattus norvegicus [2] turned out to be 26.8 µM. The Relative efficacy in the test filed under Rattus norvegicus [7] turned out to be 0.8.
The compound `Cc1c(O)c(=O)ccn1CCc1cc(C(C)(C)C)c(O)c(C(C)(C)C)c1` came in with an IC50 in the test listed under Rattus norvegicus [1] of 0.3 µM. For the same compound, in the test listed under Rattus norvegicus [2], the EC50 is 0.3 µM. Further, the Relative efficacy in the test listed under Rattus norvegicus [5] stood at 0.9.
For `CCNCc1cc(C(C)(C)C)c(O)c(C(C)(C)C)c1`, the IC50 in the test filed under Rattus norvegicus [1] came to 14.8 µM. The Relative efficacy in the test filed under Rattus norvegicus [8] came out at 0.9. Besides, the EC50 in the test listed under Rattus norvegicus [2] was 5 µM.
`Cc1cc(C(C)(C)C)c(O)c(C(C)(C)C)c1` [BUTYLATED HYDROXYTOLUENE] returned an IC50 in the test filed under Rattus norvegicus [1] of 5.9 µM. In the test filed under Rattus norvegicus [9], the Relative efficacy came out at 0.9. This compound also registered an EC50 in the test filed under Rattus norvegicus [2] of 6 µM.
Regarding `Cc1c(O)c(=O)ccn1C` [DEFERIPRONE], half-maximal inhibition in the test listed under Rattus norvegicus [1] (IC50) required 3.9 µM. In the test listed under Rattus norvegicus [2], this compound had an EC50 of 46.7 µM. Also, the Relative efficacy in the test filed under Rattus norvegicus [10] stood at 1.
`Cc1c(C)c2c(c(C)c1O)CCC(C)(C(=O)O)O2` (stereo not given) [TROLOX]: the half-inhibitory concentration (IC50) in the test filed under Rattus norvegicus [1] is 28.7 µM. In addition, in the test filed under Rattus norvegicus [11], the Relative efficacy was 0.9. Further, the EC50 in the test filed under Rattus norvegicus [2] was determined as 77.8 µM.
